Screens as filed in PubChem BioAssay.
ROMK primary – modulates human ROMK potassium channel activity | B-score at 10 µM | 130,000 compounds, 2% hits | P48048 | AID 1918 | Tet-inducible ROMK, thallium flux fluorescence; actives lie on both sides;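 active means signal ratio slope over the read window, or its plate-corrected B-score, at least 3 SD from the plate mean, either direction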;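 further: B-score of the F/F0 ratio slope over 7 to 12 s after thallium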
Target sequence (P48048 whole entry, looked up): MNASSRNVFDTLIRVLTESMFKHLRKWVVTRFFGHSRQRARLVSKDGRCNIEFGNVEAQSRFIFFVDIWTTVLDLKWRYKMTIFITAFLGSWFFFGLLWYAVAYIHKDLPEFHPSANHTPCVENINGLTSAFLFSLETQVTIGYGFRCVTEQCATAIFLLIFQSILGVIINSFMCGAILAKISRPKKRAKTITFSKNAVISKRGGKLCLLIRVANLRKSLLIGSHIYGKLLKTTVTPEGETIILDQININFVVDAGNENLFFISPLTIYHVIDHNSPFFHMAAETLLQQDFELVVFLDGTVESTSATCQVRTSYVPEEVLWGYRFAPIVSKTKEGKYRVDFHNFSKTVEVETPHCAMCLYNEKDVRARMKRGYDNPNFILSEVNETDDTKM
Calb biofilm kill – mixtures killing C. albicans biofilm. inhibition, % at 7.6 µM. AID 1242. 120,000 compounds, 0.02% hits. C. albicans biofilm persisters + clotrimazole, fluorescence viability; primary screen in compound mixtures of four per well;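 further: compounds exposed to preformed 24 h biofilms for 48 h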
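Test system: C. albicans CAF4-2 wild-type biofilms; buffer or medium: RPMI/MOPS medium, pH 7.0; schedule: 24 h biofilm formation, then 48 h compound exposure, 37 °C; detection: Alamar Blue fluorescence; measure: percent inhibition of biofilm viability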
ROMK hit retest – confirmation of human ROMK potassium channel modulators | normalized thallium flux (F/F0 slope) at 10 µM | 3,000 compounds, 54% hits | ROMK thallium flux, fluorescence ratio; stronger effect = lower value | AID 1917 | shares compounds with ROMK primary;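 active means Flux at 10 µM at least 3 SD below or above vehicle control mean in one or both replicates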
Numbers stand for hits; . = inactive; ? = inconclusive; / = no result shown. Only a selection was taken, and hits are over-represented in it overall.

SMILES	ROMK primary	Calb biofilm kill	ROMK hit retest
CCOc1cc(-c2cc(-c3ccc(C)cc3)nc(N)c2C#N)ccc1O	.	/	/
CCOc1ccc(NC(=O)C2CC=CCC2C(=O)O)cc1 (stereo unspecified)	/	/	.
Cc1ccc(N/C(N)=N/c2nc(CSc3nnc(C)s3)cc(=O)[nH]2)c(C)c1	6.3	.	.
Cn1c(/C(C#N)=C/c2ccc(O)cc2)nc2ccccc21	/	.	/
CN(Cc1ccccc1)C(=O)c1cccc(NC(=O)c2ccco2)c1	.	/	/
Cc1ccc(C(=O)NC(C#N)=C(Cl)Cl)cc1	.	.	0.0613
Cc1ccc(NC2c3ncccc3C(=O)N2Cc2cccs2)cc1C (stereo unspecified)	.	.	/
COc1ccc(OC)c(Nc2ncnc3c2cnn3-c2ccccc2)c1	.	/	/
CCCCOc1ccc(NC(=O)C2CC=CCC2C(=O)O)cc1 (stereo unspecified)	.	/	/
Cc1csc2c(N3CCN(C(=S)Nc4ccc(F)cc4F)CC3)ncnc12	-3.3	.	0.0609
C=CCNS(=O)(=O)c1sccc1/C=N/O	.	/	/
CCOc1ccc2nc(SCC3CC3(Cl)Cl)[nH]c2c1 (stereo unspecified)	/	.	/
CC(=O)CCc1c(C)[nH]c2ccc(NC(C)=O)cc2c1=O	.	/	/
Cc1ccccc1Cn1nc(C)c(NC(=O)/C=C/c2cnn(C)c2)c1C	3.2	.	.
COc1ccc(CNC(=O)c2ccc(C(C)C)cc2)cc1	/	.	/
CCn1c2c(c(=N)c3c1CCC3)CCCC2	/	.	/
O=C(NC(NC(=S)Nc1c(Cl)cc(Cl)cc1Cl)C(Cl)(Cl)Cl)OCc1ccccc1 (stereo unspecified)	/	.	/
CC1CCN(C(=O)c2ccc(CNc3c(N4CCCC4)c(=O)c3=O)cc2)CC1	.	.	/
Cc1snc(S(=O)(=O)/C(C#N)=N\Nc2ccccc2)c1C#N	.	/	/
O=C(CCCc1c[nH]c2ccccc12)NCc1cccs1	.	.	/
Clc1ccc(-c2nn3c(C4COc5ccccc5O4)nnc3s2)cc1 (stereo unspecified)	.	/	/
C=CCSc1[nH]c(=O)cc(C)c1C(N)=O	.	/	/
COc1cc(/C=C(\C#N)C(=O)c2c[nH]c3ccccc23)cc(OC)c1O	-5.58	.	0.0407
CCOc1cc(/C=C\[N+](=O)[O-])ccc1OCC(=O)N1CCOCC1	-5.6	.	0.056
N=c1n(CCCOc2ccc(Br)cc2)c2ccccc2n1CC(N)=O	/	.	/
SMILES	ROMK primary	Calb biofilm kill	ROMK hit retest
CN1CCN(/N=C/c2nc(-c3cccc([N+](=O)[O-])c3)n3ccccc23)CC1	/	.	/
COc1cc(/C=C(\C#N)c2nc3ccccc3[nH]2)cc(Br)c1OCc1ccccc1	/	.	/
Cn1cc(/C=C(\C#N)C(=O)Nc2ncc(Cc3cccc(Cl)c3)s2)c2ccccc21	-2.43	.	0.0592
N#Cc1ccc(COC(=O)c2ccccn2)cc1	.	.	/
O=C(c1ccccc1)c1c[nH]c(C(=O)NNc2cccc(Cl)n2)c1	2	.	.
NS(=O)(=O)c1ccc(CCN2C(=O)/C(=C\c3ccc(Cl)cc3)SC2=S)cc1	.	.	/
CCN(CC)CCNC(=O)C(=O)NCC1OCCN1S(=O)(=O)c1ccc([N+](=O)[O-])cc1 (stereo unspecified)	.	.	/
C#CCNC(=O)C1=C[C@@H](c2csc3ccccc23)[C@H](CCCO)[C@@H](OCC)O1	/	.	/
COc1ccc(C2(O)CCN(CCCCOc3ccccc3)CC2)cc1	-4.6	/	0.061
CC1CC(N(C(=O)c2ccco2)c2ccccc2)c2ccccc2N1 (stereo unspecified)	.	/	/
CCN1C(=O)c2cccc3c(S(=O)(=O)Nc4ccccn4)ccc1c23	.	/	/
Nc1nc(=S)n(-c2ccccc2)[nH]1	/	.	/
CC(=O)N(C(C)=O)N1C(=O)/C(=C/c2ccc(Cl)cc2)SC1=S	-3.16	.	0.0532
CCc1ccc(CNC(=O)c2cc3c(C)nc4ccccc4c3o2)cc1	/	/	.
COc1ccc(C(=O)Nc2ccc(S(=O)(=O)Nc3cc(C)nc(C)n3)cc2)cc1OC	.	.	/
c1cc2c3c(cccc3c1)C(N1CCCCCC1)=N2	.	/	/
CC(C)OC(=O)NC(Nc1ccccc1C(=O)O)(C(F)(F)F)C(F)(F)F	/	.	.
CCOC(=O)c1c(C)c(/C=N/Nc2ccccc2)n(C)c1C	.	.	/
O=c1cc(-c2cccc(F)c2)[nH]c2ccccc12	.	.	/
CCC(C)[C@H](NC(=O)NCc1ccc(Cl)cc1)C(=O)O (stereo partly specified)	/	.	/
Cc1ccc(-c2cc(=O)c3cc(F)ccc3[nH]2)cc1	.	.	/
Cc1csc2ncnc(N3CCN(C(=O)Nc4ccc(OC(F)(F)F)cc4)CC3)c12	.	.	/
Cc1c(NC(=O)/C(C#N)=C\c2cccs2)c(=O)n(-c2ccccc2)n1C	/	.	/
COC(=O)CSC1=C(C#N)C(=O)NC(c2ccccc2)S1 (stereo unspecified)	.	/	/
COc1cc(C(=O)N2CCN(c3ncnc4sc(C)c(C)c34)CC2)cc(OC)c1OC	/	/	.
SMILES	ROMK primary	Calb biofilm kill	ROMK hit retest
COc1cc(C(=O)Nc2ccc3c(c2)C(=O)c2ccccc2C3=O)cc(OC)c1OC	/	.	/
COc1ccc(N/C(N)=N/c2nc(CSc3nnc(C)s3)cc(=O)[nH]2)cc1	3.9	.	.
Cc1cc(C)c([N+](=O)[O-])cc1NC(=O)CCS(=O)(=O)c1ccccc1	/	.	/
O=C(NCc1n[nH]c(=S)n1-c1cccc(C(F)(F)F)c1)c1ccc(S(=O)(=O)N2CCCC2)cc1	.	.	/
COC(=O)c1ccc(Oc2cc(C)nc(-n3nc(C)cc3C)n2)cc1	4.9	/	.
Cc1c(NC(=O)/C(C#N)=C/c2ccc(-c3cc(Cl)ccc3Cl)o2)c(=O)n(-c2ccccc2)n1C	/	.	/
O=C(NCCCOc1cccc(CN2CCCCC2)c1)c1ccc(Cl)c(Cl)c1	-3.5	.	0.057
O=C(Nc1ncccn1)c1cc([N+](=O)[O-])cc([N+](=O)[O-])c1	.	.	/
ClC(Cl)(c1nnnn1-c1ccccc1)c1nnnn1-c1ccccc1	-2.82	.	0.06
CC(C)C(NC(=O)c1ccc2c(c1)OCO2)C(=O)N/N=C/c1cccs1 (stereo unspecified)	.	.	/
Cc1cccc(C2c3[nH]c4ccccc4c3CCN2C(=O)c2ocnc2C)n1 (stereo unspecified)	/	.	/
CCCCn1c(=N)n(CC(O)COc2ccccc2)c2ccccc21 (stereo unspecified)	-3.67	/	?
COc1cccc(/C=C(/C#N)c2ccc(F)cc2)c1OCc1cccc(C(=O)O)c1	.	.	/
COc1ccc(OC)c(/C=c2\sc3nc(-c4cccs4)nn3c2=O)c1	/	/	0.062
NC(=O)c1ccc[n+](CC(=O)OCCC23CC4CC(CC(C4)C2)C3)c1	.	/	/
Cc1occc1C(=O)NNC(=O)C1CCCCC1	.	.	/
O=C(Nc1ccccc1-c1ccccc1)NC1CC2CCCC(C1)N2Cc1ccc(F)cc1 (stereo unspecified)	.	.	/
Cc1ccc(NC(=S)NNC(=O)c2ccccc2O)c(C)c1	2.88	.	0.0635
COC(=O)C(Cc1cnc(Cl)s1)(C(=O)OC)c1ccc([N+](=O)[O-])cc1[N+](=O)[O-]	.	/	/
CCc1ccc(S(=O)(=O)/N=C2\C=CC(=O)c3ccccc32)cc1	/	.	/
COc1ccccc1N1CCN(C(=O)CSc2ccccc2)CC1	.	/	/
COCCN=c1scc(-c2ccco2)n1/N=C/c1ccc(O)c(O)c1O	3.2	.	.
